From ChEMBL document CHEMBL4627249, “New modification strategy of matrine as Hsp90 inhibitors based on its specific L conformation for cancer treatment” (Bioorg Med Chem, 2020) come the findings set out here.

One assay concerns HepG2. The assay can be described thus: Antiproliferative activity against human HepG2 cells assessed as reduction in cell viability after 48 hrs by MTT assay. Format: functional, cell-based. Conditions: HepG2, 48 h. The method in brief:
(§1)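 HepG2 or HeLa cells in DMEM with 10% FBS and 1% penicillin-streptomycin were preincubated 24 h (37 °C, 5% CO2). They were then exposed for 48 h to 1, 5, 10, 20, 50 and 100 µM, diluted in medium from DMSO stocks. MTT (5 mg/mL, 20 µL) was added for 4 h, formazan dissolved in DMSO, and A490 read. Each concentration was run in triplicate. IC50 is the mean from dose-response curves of at least three independent experiments; cisplatin was the positive control.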

In assay [1] the target is Heat shock protein HSP90 (Homo sapiens) (UniProt P07900+P08238).
In another assay the test system is MDA-MB-231. The assay can be described thus: Antiproliferative activity against human MDA-MB-231 cells assessed as reduction in cell viability after 48 hrs by MTT assay. Conditions: MDA-MB-231, 48 h. The class given is functional, cell-based.
A further assay deals with HeLa. Briefly: Antiproliferative activity against human HeLa cells assessed as reduction in cell viability after 48 hrs by MTT assay. The class given is functional, cell-based. A digest of the protocol: as §1
On the technique in general: Formazan colour is commonly taken as a measure of viable cells.

Molecules are shown by their SMILES. Activity calls are given as the source filed them. No cut-off for these calls is given here.

Regarding `O=C1CCC[C@@H]2[C@H]3CCCN4CCC[C@@H](CN12)[C@@H]34` [MATRINE], the IC50 (in general, the concentration that gives 50% inhibition) with HepG2 worked out at 4510 µM; in the assay with MDA-MB-231 it was 5370 µM; in the assay on HeLa it was 4330 µM. Besides, the ΔTm (commonly the shift of the melting midpoint relative to a reference) in assay [1] was 0.04 °C.
The corresponding values for `Nc1c2c(nc3ccc([N+](=O)[O-])cc13)N1C[C@@H]3CCCN4CCC[C@@H]([C@H]34)[C@H]1CC2` are 35.1 µM, 24.4 µM, 69.2 µM and -0.24 °C.
The corresponding values for `CCOc1ccc(/N=C2\CCC[C@@H]3[C@H]4CCCN5CCC[C@@H](CN23)[C@@H]45)cc1` are 97.5 µM, over 100 µM, over 100 µM and 0 °C.
As for `Nc1c2c(nc3ccccc13)N1C[C@@H]3CCCN4CCC[C@@H]([C@H]34)[C@H]1CC2`, the IC50 with HepG2 was found to be 14.3 µM; in the assay with MDA-MB-231, 22.2 µM; in the assay with HeLa, 23.3 µM. Besides, in assay [1], the ΔTm was -3.12 °C.
The corresponding values for `Cc1c(/N=C2\CCC[C@@H]3[C@H]4CCCN5CCC[C@@H](CN23)[C@@H]45)cccc1[N+](=O)[O-]` are 86.1 µM, over 100 µM, over 100 µM and -1.06 °C.
Take `CC(C)c1ccc(/N=C2\CCC[C@@H]3[C@H]4CCCN5CCC[C@@H](CN23)[C@@H]45)cc1`: the IC50 in the assay on HepG2 amounted to 96.6 µM; in the assay on MDA-MB-231 it was 77.5 µM; in the assay with HeLa, 93.3 µM. The ΔTm in assay [1] is -1.24 °C.
With `O=C1CCCC[C@@H]2[C@H]3CCCN4CCC[C@@H](CN12)[C@@H]34`, the IC50 in the assay with HepG2, in the assay on MDA-MB-231 and in the assay with HeLa was over 100 µM each time.
`Nc1c2c(nc3ccc(Br)cc13)N1C[C@@H]3CCCN4CCC[C@@H]([C@H]34)[C@H]1CC2`: the half-inhibitory concentration (IC50) in the assay on HepG2 turned out to be 9.7 µM; in the assay with MDA-MB-231, 9.7 µM; in the assay with HeLa it was 6.9 µM. Further, the ΔTm in assay [1] is -7.58 °C.
In the case of `c1ccc(-c2ccc(/N=C3\CCC[C@@H]4[C@H]5CCCN6CCC[C@@H](CN34)[C@@H]56)cc2)cc1`, the figures for the IC50 with HepG2, in the assay on MDA-MB-231 and with HeLa were 11 µM, 24.6 µM and 23.7 µM, respectively. Further, the ΔTm in assay [1] was -4.91 °C.
On the same counts, the results for `Nc1c2c(nc3ccc(F)cc13)N1C[C@@H]3CCCN4CCC[C@@H]([C@H]34)[C@H]1CC2` are 13.1 µM, 37.3 µM, 18.8 µM and -2.3 °C.
The corresponding values for `N#Cc1ccccc1/N=C1\CCC[C@@H]2[C@H]3CCCN4CCC[C@@H](CN12)[C@@H]34` are over 100 µM, over 100 µM, over 100 µM and -1.44 °C.
Take `Cc1ccc2nc3c(c(N)c2c1)CC[C@@H]1[C@H]2CCCN4CCC[C@@H](CN31)[C@@H]24`: the IC50 turned out to be 9.2 µM with HepG2, 16.9 µM with MDA-MB-231 and 13.4 µM in the assay with HeLa. In addition, in assay [1], the ΔTm is -4.27 °C.
Regarding `Nc1c2c(nc3ccc(Cl)cc13)N1C[C@@H]3CCCN4CCC[C@@H]([C@H]34)[C@H]1CC2`, the IC50 with HepG2 was 6.4 µM; with MDA-MB-231, 14.3 µM; in the assay on HeLa it was 8.9 µM. For the same molecule, in assay [1], the shift in melting temperature (ΔTm) was -6.58 °C.
For `c1ccc(Oc2ccc(/N=C3\CCC[C@@H]4[C@H]5CCCN6CCC[C@@H](CN34)[C@@H]56)cc2)cc1`, the values for the IC50 in the assay with HepG2, in the assay with MDA-MB-231 and in the assay on HeLa were 51.3 µM, 55.2 µM and 33.7 µM, respectively. Further, the shift in melting temperature (ΔTm) in assay [1] was -1.3 °C.
The corresponding values for `COc1ccc2nc3c(c(N)c2c1)CC[C@@H]1[C@H]2CCCN4CCC[C@@H](CN31)[C@@H]24` are 10.9 µM, 21.2 µM, 18 µM and -5.48 °C.
With `O=C1C[C@@H]2[C@H]3CCCN4CCC[C@@H](CN12)[C@@H]34`, the IC50 with HepG2, in the assay on MDA-MB-231 and in the assay with HeLa was over 100 µM throughout. For the same molecule, the ΔTm in assay [1] was found to be 0.44 °C.
For the molecule `c1ccc(/N=C2\CCC[C@@H]3[C@H]4CCCN5CCC[C@@H](CN23)[C@@H]45)cc1`, the IC50 in the assay with HepG2, in the assay with MDA-MB-231 and in the assay on HeLa was over 100 µM each time. Also, in assay [1], the ΔTm was -0.57 °C.
Take `Clc1ccc(/N=C2\CCC[C@@H]3[C@H]4CCCN5CCC[C@@H](CN23)[C@@H]45)cc1`: the values for the IC50 with HepG2, with MDA-MB-231 and in the assay on HeLa were over 100 µM, 73.4 µM and over 100 µM, respectively. In assay [1], the deltaTm entry is “inactive”.
